Source: ChEMBL document CHEMBL1145210, “Novel cyano- and N-isopropylamidino-substituted derivatives of benzo[b]thiophene-2-carboxanilides and benzo[b]thieno[2,3-c]quinolones: synthesis, photochemical synthesis, crystal structure determination, and antitumor evaluation. 2” (J Med Chem, 2005)

Key:
MCF7 = assay: In vitro Inhibition on growth of human MCF 7 breast carcinoma cell line; assay type: functional, cell-based
Summary of the method: (§1)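 Monolayer cultures in DMEM with 10% FBS, 2 mM L-glutamine, penicillin/streptomycin, 37 °C, 5% CO2. Cells plated on day 0 at densities set by doubling time (1 × 10⁴/mL HeLa, Hep-2, MiaPaCa-2, SW 620; 2 × 10⁴/mL MCF-7; 3 × 10⁴/mL WI 38). Compound added at five 10-fold dilutions (10^-8 to 10^-4 mol/L) for 72 h. MTT read at 570 nm, converted to percentage growth versus time-zero and untreated controls. Quadruplicate points, three experiments. IC50 by linear regression.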

SW-620 [1] = assay: In vitro Inhibition on growth of human SW 620 colon carcinoma cell line; assay type: functional, cell-based; summary of the method: as §1
HeLa [2] = assay: In vitro Inhibition on growth of human HeLa cervical carcinoma cell line; assay type: functional, cell-based; summary of the method: as §1
[3] = In vitro Inhibition on growth of human WI 38 diploid fibroblast cell line; assay type: functional, cell-based; summary of the method: as §1
[4] = In vitro Inhibition on growth of human Hep 2 laryngeal carcinoma cell line; assay type: functional; summary of the method: as §1
MIA PaCa-2 [5] = assay: In vitro Inhibition on growth of human MiaPaCa-2 pancreatic carcinoma cell line; assay type: functional, cell-based; summary of the method: as §1
HeLa [6] = assay: Percentage of apoptosis induced by compound in HeLa cell line after at 5 uM concentration 72 h; assay type: functional, Homo sapiens
Summary of the method: (§2)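 Annexin-V assay after 72 h exposure to 5 or 10 µM. Cells washed with PBS, pelleted, and stained with Annexin-V-fluorescein plus propidium iodide in Hepes buffer. Scored by fluorescence microscopy: Annexin-V-positive cells counted as apoptotic, Annexin-V/PI double-positive as necrotic. Apoptotic fraction given as percentage of total cells.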

HeLa [7] = assay: Percentage of apoptosis induced by compound in HeLa cell line after at 10 uM concentration 72 h; assay type: functional, Homo sapiens; summary of the method: as §2
SW-620 [8] = assay: Percentage of apoptosis induced by compound in SW 620 cell line at 5 uM concentration after 72 h; assay type: functional, Homo sapiens; summary of the method: as §2
SW-620 [9] = assay: Percentage of apoptosis induced by compound in SW 620 cell line at 10 uM concentration after 72 h; assay type: functional, Homo sapiens; summary of the method: as §2
MIA PaCa-2 [10] = assay: Percentage of apoptosis induced by compound in MiaPaCa-2 cell line at 5 uM concentration after 72 h; assay type: functional, Homo sapiens; summary of the method: as §2
MIA PaCa-2 [11] = assay: Percentage of apoptosis induced by compound in MiaPaCa-2 cell line at 10 uM concentration after 72 h; assay type: functional, Homo sapiens; summary of the method: as §2

SMILES	IC50 (MCF7)	IC50 (SW-620 [1])	IC50 (HeLa [2])	IC50 (MIA PaCa-2 [5])	IC50 [3]	IC50 [4]	Apoptosis (HeLa [6])	Apoptosis (HeLa [7])	Apoptosis (SW-620 [8])	Apoptosis (SW-620 [9])	Apoptosis (MIA PaCa-2 [10])	Apoptosis (MIA PaCa-2 [11])
COC(=O)c1ccc(NC(=O)c2sc3ccccc3c2Cl)cc1	> 100 µM	> 100 µM	> 100 µM	> 100 µM	44.3 µM	> 100 µM	–	–	–	–	–	–
CC(C)/N=C(/N)c1ccc2nc(O)c3sc4cc(C#N)ccc4c3c2c1	> 100 µM	> 100 µM	6.14 µM	42.1 µM	≥ 100 µM	≥ 100 µM	–	–	–	–	–	–
N#Cc1ccc2c(Cl)c(C(=O)Nc3ccccc3)sc2c1	84.9 µM	≥ 100 µM	0.35 µM	> 100 µM	≥ 100 µM	0.69 µM	–	–	–	–	–	–
COC(=O)c1ccc2c(Cl)c(C(=O)Nc3ccccc3)sc2c1	> 100 µM	95.5 µM	> 100 µM	> 100 µM	53.6 µM	> 100 µM	–	–	–	–	–	–
Cc1ccc(NC(=O)c2sc3cc(C#N)ccc3c2Cl)cc1	> 100 µM	> 100 µM	> 100 µM	> 100 µM	0.75 µM	> 100 µM	–	–	–	–	–	–
CC(C)/N=C(/N)c1ccc2c(c1)sc1c(O)nc3ccccc3c12	21.3 µM	3.76 µM	49.2 µM	18 µM	37.4 µM	20.9 µM	–	–	–	–	–	–
COC(=O)c1ccc2c(c1)sc1c(O)nc3ccc(C(=N)NC(C)C)cc3c12	65.1 µM	48.8 µM	4.79 µM	5.64 µM	> 100 µM	45.9 µM	12%	17%	7%	9%	4%	13%
N#Cc1ccc(NC(=O)c2sc3ccccc3c2Cl)cc1	100 µM	> 100 µM	0.86 µM	> 100 µM	8.12 µM	6.5 µM	–	–	–	–	–	–
CC(C)/N=C(/N)c1ccc2c(c1)sc1c(O)nc3ccc(/C(N)=N\C(C)C)cc3c12	78.5 µM	≥ 100 µM	31.6 µM	86.9 µM	≥ 100 µM	> 100 µM	–	–	–	–	–	–
CC(C)/N=C(/N)c1ccc(NC(=O)c2sc3cc(C#N)ccc3c2Cl)cc1	23.9 µM	8.02 µM	22.2 µM	8.72 µM	25.1 µM	21 µM	–	–	–	–	–	–
COc1ccc2c(c1)sc1c(O)nc3ccc(C(=N)NC(C)C)cc3c12	38 µM	20.6 µM	2.34 µM	6.73 µM	40.6 µM	34.7 µM	–	–	–	–	–	–
COC(=O)c1ccc(NC(=O)c2sc3cc(C#N)ccc3c2Cl)cc1	> 100 µM	4.62 µM	24.1 µM	> 100 µM	2.71 µM	59.1 µM	6%	52%	6%	71%	3%	9%
N#Cc1ccc2c(Cl)c(C(=O)Nc3ccc(Br)cc3)sc2c1	> 100 µM	> 100 µM	> 100 µM	> 100 µM	5.99 µM	> 100 µM	–	–	–	–	–	–

Stronger by IC50 (MCF7), values ahead:

IC50 (MCF7)	IC50 (SW-620 [1])	IC50 (HeLa [2])	IC50 (MIA PaCa-2 [5])	SMILES	IC50 [3]	IC50 [4]	Apoptosis (HeLa [6])	Apoptosis (HeLa [7])	Apoptosis (SW-620 [8])	Apoptosis (SW-620 [9])	Apoptosis (MIA PaCa-2 [10])	Apoptosis (MIA PaCa-2 [11])
17.6 µM	> 100 µM	40.4 µM	90.9 µM	COc1ccc(NC(=O)c2sc3cc(C#N)ccc3c2Cl)cc1	23.4 µM	48.4 µM	–	–	–	–	–	–
17.4 µM	8.24 µM	5.83 µM	22.5 µM	COc1ccc(NC(=O)c2sc3cc(C(=N)NC(C)C)ccc3c2Cl)cc1	29.8 µM	9.7 µM	–	–	–	–	–	–
15.6 µM	> 100 µM	25.6 µM	75.9 µM	CC(C)/N=C(/N)c1ccc(NC(=O)c2sc3cc(/C(N)=N\C(C)C)ccc3c2Cl)cc1	86.9 µM	67.3 µM	–	–	–	–	–	–
7.26 µM	3.54 µM	2.35 µM	5.11 µM	Cc1ccc(NC(=O)c2sc3cc(/C(N)=N\C(C)C)ccc3c2Cl)cc1	2.03 µM	2.96 µM	–	–	–	–	–	–
6.28 µM	13.2 µM	8.92 µM	7.99 µM	CC(C)/N=C(/N)c1ccc2c(c1)sc1c(O)nc3ccc(Br)cc3c12	3.88 µM	9.79 µM	10%	15%	9%	13%	3%	11%
5.78 µM	6.84 µM	1.7 µM	3.71 µM	CC(C)/N=C(/N)c1ccc2nc(O)c3sc4cc(Br)ccc4c3c2c1	19 µM	6.95 µM	–	–	–	–	–	–
5.58 µM	22.7 µM	6.43 µM	6.67 µM	Cc1ccc2nc(O)c3sc4cc(/C(N)=N\C(C)C)ccc4c3c2c1	19.1 µM	8.51 µM	–	–	–	–	–	–
5.56 µM	8.11 µM	15.8 µM	6.93 µM	COC(=O)c1ccc2nc(O)c3sc4cc(C(=N)NC(C)C)ccc4c3c2c1	5.33 µM	97 µM	13%	15%	6%	7%	6%	14%
5.4 µM	7.57 µM	4.3 µM	5.98 µM	Cc1ccc2c(c1)sc1c(O)nc3ccc(/C(N)=N\C(C)C)cc3c12	18.7 µM	8.59 µM	6%	8%	15%	16%	3%	17%
3.7 µM	3.86 µM	2.7 µM	4.67 µM	COc1ccc2c(Cl)c(C(=O)Nc3ccc(C(=N)NC(C)C)cc3)sc2c1	4.01 µM	2.55 µM	–	–	–	–	–	–
3.49 µM	3.53 µM	3 µM	4.44 µM	Cc1ccc2c(Cl)c(C(=O)Nc3ccc(/C(N)=N\C(C)C)cc3)sc2c1	3.3 µM	3.94 µM	–	–	–	–	–	–
2.62 µM	4.18 µM	3.05 µM	2.54 µM	CC(C)/N=C(/N)c1ccc2c(Cl)c(C(=O)Nc3ccc(Br)cc3)sc2c1	3.64 µM	3.14 µM	–	–	–	–	–	–
2.54 µM	3.93 µM	2.15 µM	3.51 µM	CC(C)/N=C(/N)c1ccc(NC(=O)c2sc3cc(Br)ccc3c2Cl)cc1	2.99 µM	2.37 µM	–	–	–	–	–	–
2.36 µM	3.6 µM	5.65 µM	7.1 µM	COC(=O)c1ccc(NC(=O)c2sc3cc(C(=N)NC(C)C)ccc3c2Cl)cc1	6.9 µM	8.16 µM	–	–	–	–	–	–
1.97 µM	27.8 µM	12.9 µM	6.99 µM	CC(C)/N=C(/N)c1ccc(NC(=O)c2sc3ccccc3c2Cl)cc1	36.4 µM	15.3 µM	–	–	–	–	–	–
1.36 µM	32.2 µM	25.3 µM	7.3 µM	CC(C)/N=C(/N)c1ccc2nc(O)c3sc4ccccc4c3c2c1	≥ 100 µM	16.6 µM	9%	11%	9%	13%	4%	11%
1.27 µM	4.57 µM	4.26 µM	7.23 µM	CC(C)/N=C(/N)c1ccc2c(Cl)c(C(=O)Nc3ccccc3)sc2c1	4.7 µM	23.8 µM	–	–	–	–	–	–
1.23 µM	3.67 µM	2.24 µM	3.49 µM	COC(=O)c1ccc2c(Cl)c(C(=O)Nc3ccc(C(=N)NC(C)C)cc3)sc2c1	2.85 µM	5.37 µM	–	–	–	–	–	–
